Measured values from ChEMBL document CHEMBL5724801, “EUbOPEN Chemogenomics Library - Multiplex” (2024).
Values joined by “and” are separate entries in the source; they are usually repeats but may differ in a detail not shown here. Equal values may be shown once.

Tested on: U2OS
Assay: Multiplex assay against U2OS
Type: toxicity, cell-based
Details: human
In short: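 Cells were classed with CellPathfinder machine-learning gating, first as Hoechst high-intensity objects or normal cells, then (normal cells) as healthy, pyknosed or fragmented nuclei, and finally (pyknosed cells) as mitotic or apoptotic. Staining of live cells at seeding used Hoechst33342, BioTracker Green Microtubule Cytoskeleton Dye, MitoTracker Red and Annexin V Alexa Fluor 680, with imaging on a CQ1 microscope at 37°C and 5% CO2 after compound addition. Tubulin, mitochondrial-mass and membrane-permeability phenotypes are per cents of healthy-nucleus cells.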

[1] = 12 h, 1 µM, compound concentration 1 uM
[2] = 12 h, 10 µM, compound concentration 10 uM
[3] = 24 h, 1 µM, compound concentration 1 uM
[4] = 24 h, 10 µM, compound concentration 10 uM
[5] = 48 h, 1 µM, compound concentration 1 uM
[6] = 48 h, 10 µM, compound concentration 10 uM

COc1cc(NC(=O)CCN2CCC(OC(=O)Nc3ccccc3-c3ccccc3)CC2)c(Cl)cc1CNC[C@H](O)c1ccc(O)c2[nH]c(=O)ccc12 [BATEFENTEROL]
Population Apoptotic (%) [1]: 68% and 85% | Population Fragmented Nuclei (%) [1]: 29% and 14% | Population Healthy Nuclei (%) [1]: 49% and 78% | Population Hoechst High Intensity Objects (%) [1]: 4% and 1% | Population Membrane Permeable-Phenotype (%) [1]: 5% and 9% | Population Mitochondria Different-Phenotype (%) [1]: 5% and 6% | Population Mitotic Cells (%) [1]: 31% and 14% | Population Normal (%) [1]: 95% and 98% | Population Pyknosed Nuclei (%) [1]: 21% and 7% | Population Tubulin-Different-Phenotype (%) [1]: 4% and 7% | Total Cell Count [1]: 159 and 98 | Population Apoptotic (%) [2]: 72% and 88% | Population Fragmented Nuclei (%) [2]: 37% and 18% | Population Healthy Nuclei (%) [2]: 44% and 59% | Population Hoechst High Intensity Objects (%) [2]: 6% and 7% | Population Membrane Permeable-Phenotype (%) [2]: 60% and 57% | Population Mitochondria Different-Phenotype (%) [2]: 67% and 95% | Population Mitotic Cells (%) [2]: 27% and 11% | Population Normal (%) [2]: 93% and 92% | Population Pyknosed Nuclei (%) [2]: 18% and 22% | Population Tubulin-Different-Phenotype (%) [2]: 75% and 97% | Total Cell Count [2]: 196 and 82 | Population Apoptotic (%) [3]: 74% and 100% | Population Fragmented Nuclei (%) [3]: 27% and 12% | Population Healthy Nuclei (%) [3]: 55% and 75% | Population Hoechst High Intensity Objects (%) [3]: 2% and 1% | Population Membrane Permeable-Phenotype (%) [3]: 9% and 5% | Population Mitochondria Different-Phenotype (%) [3]: 9% and 6% | Population Mitotic Cells (%) [3]: 25% and 0% | Population Normal (%) [3]: 97% and 98% | Population Pyknosed Nuclei (%) [3]: 17% and 11% | Population Tubulin-Different-Phenotype (%) [3]: 5% and 2% | Total Cell Count [3]: 182 and 103 | Population Apoptotic (%) [4]: 79% and 73% | Population Fragmented Nuclei (%) [4]: 38% and 29% | Population Healthy Nuclei (%) [4]: 38% and 42% | Population Hoechst High Intensity Objects (%) [4]: 4% and 9% | Population Membrane Permeable-Phenotype (%) [4]: 32% and 52% | Population Mitochondria Different-Phenotype (%) [4]: 59% and 91% | Population Mitotic Cells (%) [4]: 20% and 26% | Population Normal (%) [4]: 95% and 90% | Population Pyknosed Nuclei (%) [4]: 22% and 27% | Population Tubulin-Different-Phenotype (%) [4]: 44% and 91% | Total Cell Count [4]: 199 and 93 | Population Apoptotic (%) [5]: 82% and 85% | Population Fragmented Nuclei (%) [5]: 26% and 17% | Population Healthy Nuclei (%) [5]: 54% and 64% | Population Hoechst High Intensity Objects (%) [5]: 3% and 4% | Population Membrane Permeable-Phenotype (%) [5]: 3% | Population Mitochondria Different-Phenotype (%) [5]: 5% and 1% | Population Mitotic Cells (%) [5]: 17% and 14% | Population Normal (%) [5]: 96% and 95% | Population Pyknosed Nuclei (%) [5]: 19% and 17% | Population Tubulin-Different-Phenotype (%) [5]: 3% and 1% | Total Cell Count [5]: 242 and 123 | Population Apoptotic (%) [6]: 92% and 94% | Population Fragmented Nuclei (%) [6]: 41% and 29% | Population Healthy Nuclei (%) [6]: 39% and 32% | Population Hoechst High Intensity Objects (%) [6]: 6% and 10% | Population Membrane Permeable-Phenotype (%) [6]: 31% and 38% | Population Mitochondria Different-Phenotype (%) [6]: 43% and 70% | Population Mitotic Cells (%) [6]: 7% and 5% | Population Normal (%) [6]: 93% and 89% | Population Pyknosed Nuclei (%) [6]: 18% and 37% | Population Tubulin-Different-Phenotype (%) [6]: 23% and 48% | Total Cell Count [6]: 221 and 105

CC(C)(c1ccc(O)cc1)c1ccc(O)cc1 [BISPHENOL A]
Population Apoptotic (%) [1]: 38.24% and 39.39% | Population Fragmented Nuclei (%) [1]: 2.9% and 4.3% | Population Healthy Nuclei (%) [1]: 88.13% and 77.96% | Population Hoechst High Intensity Objects (%) [1]: 0% | Population Membrane Permeable-Phenotype (%) [1]: 0.3% and 2.76% | Population Mitochondria Different-Phenotype (%) [1]: 0.3% and 6.21% | Population Mitotic Cells (%) [1]: 61.76% and 60.61% | Population Normal (%) [1]: 100% | Population Pyknosed Nuclei (%) [1]: 8.97% and 17.74% | Population Tubulin-Different-Phenotype (%) [1]: 0.9% and 0.69% | Total Cell Count [1]: 379 and 186 | Population Apoptotic (%) [2]: 50% and 47.62% | Population Fragmented Nuclei (%) [2]: 2.17% and 6.45% | Population Healthy Nuclei (%) [2]: 87.31% and 80% | Population Hoechst High Intensity Objects (%) [2]: 0% | Population Membrane Permeable-Phenotype (%) [2]: 0.71% and 4.03% | Population Mitochondria Different-Phenotype (%) [2]: 0.35% and 6.45% | Population Mitotic Cells (%) [2]: 50% and 52.38% | Population Normal (%) [2]: 100% | Population Pyknosed Nuclei (%) [2]: 10.53% and 13.55% | Population Tubulin-Different-Phenotype (%) [2]: 1.42% and 0% | Total Cell Count [2]: 323 and 155 | Population Apoptotic (%) [3]: 49.02% and 57.14% | Population Fragmented Nuclei (%) [3]: 2% and 2.2% | Population Healthy Nuclei (%) [3]: 87.82% and 85.46% | Population Hoechst High Intensity Objects (%) [3]: 0% | Population Membrane Permeable-Phenotype (%) [3]: 1.59% and 3.61% | Population Mitochondria Different-Phenotype (%) [3]: 0% and 5.67% | Population Mitotic Cells (%) [3]: 50.98% and 42.86% | Population Normal (%) [3]: 100% | Population Pyknosed Nuclei (%) [3]: 10.18% and 12.33% | Population Tubulin-Different-Phenotype (%) [3]: 0.68% and 0% | Total Cell Count [3]: 501 and 227 | Population Apoptotic (%) [4]: 38.3% and 22.58% | Population Fragmented Nuclei (%) [4]: 2.34% and 3.03% | Population Healthy Nuclei (%) [4]: 86.68% and 81.31% | Population Hoechst High Intensity Objects (%) [4]: 0% | Population Membrane Permeable-Phenotype (%) [4]: 0.54% and 5.59% | Population Mitochondria Different-Phenotype (%) [4]: 0.81% and 6.21% | Population Mitotic Cells (%) [4]: 61.7% and 77.42% | Population Normal (%) [4]: 100% | Population Pyknosed Nuclei (%) [4]: 10.98% and 15.66% | Population Tubulin-Different-Phenotype (%) [4]: 0.54% and 0.62% | Total Cell Count [4]: 428 and 198 | Population Apoptotic (%) [5]: 38.64% and 58.54% | Population Fragmented Nuclei (%) [5]: 3.22% and 4.97% | Population Healthy Nuclei (%) [5]: 87.66% and 84.29% | Population Hoechst High Intensity Objects (%) [5]: 0% | Population Membrane Permeable-Phenotype (%) [5]: 0.36% and 2.17% | Population Mitochondria Different-Phenotype (%) [5]: 0.24% and 4.66% | Population Mitotic Cells (%) [5]: 61.36% and 41.46% | Population Normal (%) [5]: 100% | Population Pyknosed Nuclei (%) [5]: 9.13% and 10.73% | Population Tubulin-Different-Phenotype (%) [5]: 0.47% and 0% | Total Cell Count [5]: 964 and 382 | Population Apoptotic (%) [6]: 36.49% and 60% | Population Fragmented Nuclei (%) [6]: 2.4% and 2.31% | Population Healthy Nuclei (%) [6]: 88.73% and 86.13% | Population Hoechst High Intensity Objects (%) [6]: 0% | Population Membrane Permeable-Phenotype (%) [6]: 1.22% and 3.02% | Population Mitochondria Different-Phenotype (%) [6]: 0.27% and 2.68% | Population Mitotic Cells (%) [6]: 63.51% and 40% | Population Normal (%) [6]: 100% | Population Pyknosed Nuclei (%) [6]: 8.87% and 11.56% | Population Tubulin-Different-Phenotype (%) [6]: 0.68% and 1.34% | Total Cell Count [6]: 834 and 346
